Data from ChEMBL document CHEMBL4431394, “Modifications of a Nanomolar Cyclic Peptide Antagonist for the EphA4 Receptor To Achieve High Plasma Stability” (ACS Med Chem Lett, 2016).
Peptide text beside a SMILES is read from it.

Columns and labels:
[1] = Half life in mouse plasma assessed as remaining peptide antagonistic activity for inhibition of binding of alkaline phosphatase-fused ephrin-A5 to immobilized EphA4 Fc incubated for 3 days by ELISA; format: cell-free
How it was run: (§1)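 Peptide was incubated in mouse plasma or rat CSF for various periods. The residual ability to inhibit ephrin-A5–EphA4 interaction was then measured by ELISA, and the half-life of active peptide was derived from the loss of activity over time.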

[2] = Stability in Sprague-Dawley rat CSF assessed as remaining peptide antagonistic activity for inhibition of binding of alkaline phosphatase-fused ephrin-A5 to immobilized EphA4 Fc incubated for 3 days by ELISA; format: tissue-based, Cerebrospinal fluid; conditions: in vitro, 72 h; how it was run: as §1
HT-22 = test: Cytotoxicity against mouse HT22 cells at 15 to 30 uM after 24 hrs by MTT assay; format: cell-based; conditions: ht-22, 24 h
How it was run: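 HT22 neuronal cells were grown 24 h with 15 or 30 μM peptide, alongside controls receiving the matching DMSO concentration. Cell number was quantified by MTT, with averages ± SE from 5 measurements.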

Ephrin type-A receptor 4 = Ephrin type-A receptor 4 (Homo sapiens, UniProt P54764); test: Antagonist activity against human EphA4 receptor assessed as inhibition of binding of alkaline phosphatase-fused ephrin-A5 to immobilized EphA4 Fc by ELISA
Sequence of Ephrin type-A receptor 4 (P54764 whole entry, the tested form may be a part): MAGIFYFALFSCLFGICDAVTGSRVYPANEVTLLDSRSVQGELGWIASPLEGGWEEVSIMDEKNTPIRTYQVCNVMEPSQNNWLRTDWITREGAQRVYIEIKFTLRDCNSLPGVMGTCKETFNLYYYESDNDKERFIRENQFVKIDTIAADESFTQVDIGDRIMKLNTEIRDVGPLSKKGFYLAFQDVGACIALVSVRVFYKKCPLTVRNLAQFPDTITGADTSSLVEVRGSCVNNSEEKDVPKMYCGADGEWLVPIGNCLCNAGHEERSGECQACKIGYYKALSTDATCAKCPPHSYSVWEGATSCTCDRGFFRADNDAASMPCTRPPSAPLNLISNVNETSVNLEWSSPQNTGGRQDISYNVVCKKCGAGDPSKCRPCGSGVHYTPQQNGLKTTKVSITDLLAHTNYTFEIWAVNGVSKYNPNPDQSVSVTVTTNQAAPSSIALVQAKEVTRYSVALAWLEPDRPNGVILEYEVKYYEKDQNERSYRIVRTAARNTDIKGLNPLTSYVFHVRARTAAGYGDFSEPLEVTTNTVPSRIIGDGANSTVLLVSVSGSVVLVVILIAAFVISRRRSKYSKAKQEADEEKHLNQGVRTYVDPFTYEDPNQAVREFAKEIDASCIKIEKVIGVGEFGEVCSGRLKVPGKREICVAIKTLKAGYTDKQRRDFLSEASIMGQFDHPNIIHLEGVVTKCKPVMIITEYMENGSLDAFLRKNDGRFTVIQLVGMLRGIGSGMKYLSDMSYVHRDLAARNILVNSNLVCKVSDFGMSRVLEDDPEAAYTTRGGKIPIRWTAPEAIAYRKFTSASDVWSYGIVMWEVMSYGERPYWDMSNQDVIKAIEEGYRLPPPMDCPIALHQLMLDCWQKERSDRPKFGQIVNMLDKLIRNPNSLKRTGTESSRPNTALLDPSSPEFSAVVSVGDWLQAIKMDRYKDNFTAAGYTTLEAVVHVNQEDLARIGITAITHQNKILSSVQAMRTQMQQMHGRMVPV

| SMILES | half-life [1] | other results |
| --- | --- | --- |
| CC(C)[C@@H]1NC(=O)[C@@H](NC(=O)[C@H](Cc2ccc(O)cc2)NC(=O)CCCCN)CSSC[C@@H](C(N)=O)NC(=O)[C@H](CO)NC(=O)[C@H](Cc2c[nH]c3ccccc23)NC(=O)[C@H](CO)NC(=O)CCNC(=O)[C@H](CCCNC(=N)N)NC(=O)[C@H](Cc2ccc(O)cc2)NC1=O | > 72 h |  |
| CC(C)[C@@H]1NC(=O)[C@@H](NC(=O)[C@H](Cc2ccc(O)cc2)NC(=O)CCCCCN)CSSC[C@@H](C(N)=O)NC(=O)[C@H](CO)NC(=O)[C@H](Cc2c[nH]c3ccccc23)NC(=O)[C@H](CO)NC(=O)CCNC(=O)[C@H](CCCNC(=N)N)NC(=O)[C@H](Cc2ccc(O)cc2)NC1=O | > 72 h |  |
| CC(C)[C@@H]1NC(=O)[C@@H](NC(=O)[C@H](Cc2ccc(O)cc2)NC(=O)[C@@H]2CCCN2C(=O)[C@H](C)N)CSSC[C@@H](C(N)=O)NC(=O)[C@H](CO)NC(=O)[C@H](Cc2c[nH]c3ccccc23)NC(=O)[C@H](CO)NC(=O)CCNC(=O)[C@H](CCCNC(=N)N)NC(=O)[C@H](Cc2ccc(O)cc2)NC1=O | < 3 h |  |
| CC(C)[C@@H]1NC(=O)[C@@H](NC(=O)[C@H](Cc2ccc(O)cc2)NC(=O)CCN)CSSC[C@@H](C(N)=O)NC(=O)[C@H](CO)NC(=O)[C@H](Cc2c[nH]c3ccccc23)NC(=O)[C@H](CO)NC(=O)CCNC(=O)[C@H](CCCNC(=N)N)NC(=O)[C@H](Cc2ccc(O)cc2)NC1=O | 30 h |  |
| CC(=O)N1CCC[C@H]1C(=O)N[C@@H](Cc1ccc(O)cc1)C(=O)N[C@H]1CSSC[C@@H](C(N)=O)NC(=O)[C@H](CO)NC(=O)[C@H](Cc2c[nH]c3ccccc23)NC(=O)[C@H](CO)NC(=O)CCNC(=O)[C@H](CCCNC(=N)N)NC(=O)[C@H](Cc2ccc(O)cc2)NC(=O)[C@H](C(C)C)NC1=O | > 72 h |  |
| CC(C)[C@@H]1NC(=O)[C@@H](NC(=O)[C@H](Cc2ccc(O)cc2)NC(=O)[C@@H]2CCCN2)CSSC[C@@H](C(N)=O)NC(=O)[C@H](CO)NC(=O)[C@H](Cc2c[nH]c3ccccc23)NC(=O)[C@H](CO)NC(=O)CCNC(=O)[C@H](CCCNC(=N)N)NC(=O)[C@H](Cc2ccc(O)cc2)NC1=O | 15 h |  |
| CC(C)[C@@H]1NC(=O)[C@@H](NC(=O)[C@H](Cc2ccc(O)cc2)NC(=O)[C@@H]2CCCN2C(=O)[C@@H](C)N)CSSC[C@@H](C(N)=O)NC(=O)[C@H](CO)NC(=O)[C@H](Cc2c[nH]c3ccccc23)NC(=O)[C@H](CO)NC(=O)CCNC(=O)[C@H](CCCNC(=N)N)NC(=O)[C@H](Cc2ccc(O)cc2)NC1=O | > 72 h | Stability [2]: Stable |
| CC(C)[C@@H]1NC(=O)[C@@H](NC(=O)[C@H](Cc2ccc(O)cc2)NC(=O)CCCN)CSSC[C@@H](C(N)=O)NC(=O)[C@H](CO)NC(=O)[C@H](Cc2c[nH]c3ccccc23)NC(=O)[C@H](CO)NC(=O)CCNC(=O)[C@H](CCCNC(=N)N)NC(=O)[C@H](Cc2ccc(O)cc2)NC1=O | > 72 h |  |
| CC(C)[C@@H]1NC(=O)[C@@H](NC(=O)[C@H](Cc2ccc(O)cc2)NC(=O)CN)CSSC[C@@H](C(N)=O)NC(=O)[C@H](CO)NC(=O)[C@H](Cc2c[nH]c3ccccc23)NC(=O)[C@H](CO)NC(=O)CCNC(=O)[C@H](CCCNC(=N)N)NC(=O)[C@H](Cc2ccc(O)cc2)NC1=O | 6 h |  |
| CC(C)[C@@H]1NC(=O)[C@@H](NC(=O)[C@H](Cc2ccc(O)cc2)NC(=O)[C@@H]2CCCN2C(=O)CCN)CSSC[C@@H](C(N)=O)NC(=O)[C@H](CCC(=O)O)NC(=O)[C@H](Cc2c[nH]c3ccccc23)NC(=O)[C@H](CCC(=O)O)NC(=O)CCNC(=O)[C@H](CCCNC(=N)N)NC(=O)[C@H](Cc2ccc(O)cc2)NC1=O | > 72 h | Activity (HT-22): Non-Toxic |
| CNCC(=O)N[C@@H](Cc1ccc(O)cc1)C(=O)N[C@H]1CSSC[C@@H](C(N)=O)NC(=O)[C@H](CO)NC(=O)[C@H](Cc2c[nH]c3ccccc23)NC(=O)[C@H](CO)NC(=O)CCNC(=O)[C@H](CCCNC(=N)N)NC(=O)[C@H](Cc2ccc(O)cc2)NC(=O)[C@H](C(C)C)NC1=O | > 72 h |  |
| CC(=O)N[C@@H](C)C(=O)N1CCC[C@H]1C(=O)N[C@@H](Cc1ccc(O)cc1)C(=O)N[C@H]1CSSC[C@@H](C(N)=O)NC(=O)[C@H](CO)NC(=O)[C@H](Cc2c[nH]c3ccccc23)NC(=O)[C@H](CO)NC(=O)CCNC(=O)[C@H](CCCNC(=N)N)NC(=O)[C@H](Cc2ccc(O)cc2)NC(=O)[C@H](C(C)C)NC1=O | 72 h |  |
| CC(C)[C@@H]1NC(=O)[C@@H](NC(=O)[C@H](Cc2ccc(O)cc2)NC(=O)[C@@H]2CCCN2C(=O)CCN)CSSC[C@@H](C(N)=O)NC(=O)[C@H](Cc2c[nH]c3ccccc23)NC(=O)[C@H](CCC(=O)O)NC(=O)[C@H](CCC(=O)O)NC(=O)CCNC(=O)[C@H](CCCNC(=N)N)NC(=O)[C@H](Cc2ccc(O)cc2)NC1=O (HELM PEPTIDE1{[bAla].P.Y.C.V.Y.R.[bAla].E.E.W.C.[am]}$PEPTIDE1,PEPTIDE1,4:R3-12:R3$$$V2.0) |  | IC50 (Ephrin type-A receptor 4): > 10 µM |
